Assay results from ChEMBL document CHEMBL1681637, “Synthesis and antitubercular activity of monocyclic nitroimidazoles: insights from econazole” (Bioorg Med Chem Lett, 2011).
≈ marks a conversion by molar mass, not a printed value.

Experiments:
[1] = test system: Mycobacterium tuberculosis; experiment: Antitubercular activity against multidrug-resistant Mycobacterium tuberculosis H37Rv after 7 days by alamar blue assay; format: functional; conditions: 168 h
[2] = test system: Mycobacterium tuberculosis; experiment: Antitubercular activity against multidrug-resistant Mycobacterium tuberculosis H37Rv under anaerobic condition after 7 days by GFP reporter gene assay; format: functional; conditions: 168 h
How it was run: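 GFP-expressing Mtb H37Rv, made non-replicating by the Wayne hypoxia model, was added to 2-fold DMSO serial compound dilutions inside an anaerobic chamber. Plates were held at 37 °C for 7 days under anaerobiosis, then diluted 10-fold into fresh medium and outgrown for 2 days. Fluorescence was read at ex 485/em 520 nm. MIC was the lowest concentration giving 80% fluorescence inhibition versus bacteria-only wells.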

## O=[N+]([O-])c1cn(CC(O)c2ccc(Cl)cc2)c(Br)n1 (racemic)
[1]
  MIC: 64 mg/L (≈ 185 µM)

## O=[N+]([O-])c1cn(CC(O)c2ccc(Cl)cc2Cl)cn1 (racemic)
[1]
  MIC: 32 mg/L (≈ 106 µM)

## Cc1nc([N+](=O)[O-])cn1CC(O)c1ccc(Cl)cc1Cl (racemic)
[1]
  MIC: > 256 mg/L

## O=[N+]([O-])c1cn(CC(O)c2ccc(Cl)cc2Cl)c(Br)n1 (racemic)
[1]
  MIC: 2 mg/L (≈ 5.25 µM)
[2]
  MIC: 8 mg/L (≈ 21 µM)

## O=[N+]([O-])c1cn(CC(O)c2ccc(F)cc2F)cn1 (racemic)
[1]
  MIC: 256 mg/L (≈ 951 µM)

## O=[N+]([O-])c1cn(CC(O)c2ccc(F)cc2F)c(Br)n1 (racemic)
[1]
  MIC: 64 mg/L (≈ 184 µM)

## O=[N+]([O-])c1cn(CC(O)c2ccc(F)cc2)c(Br)n1 (racemic)
[1]
  MIC: 128 mg/L (≈ 388 µM)

## O=[N+]([O-])c1ccc(C(O)Cn2cc([N+](=O)[O-])nc2Br)cc1 (racemic)
[1]
  MIC: 64 mg/L (≈ 179 µM)

## O=[N+]([O-])c1cn(CC(O)c2ccc(-c3ccccc3)cc2)c(Br)n1 (racemic)
[1]
  MIC: > 256 mg/L

## O=[N+]([O-])c1cn(CC(O)c2ccccc2)c(Br)n1 (racemic)
[1]
  MIC: 32 mg/L (≈ 103 µM)

## Cc1ccc(C(O)Cn2cc([N+](=O)[O-])nc2Br)c(C)c1 (racemic)
[1]
  MIC: 128 mg/L (≈ 376 µM)

## O=[N+]([O-])c1cn(CC(OCc2ccc(Cl)cc2)c2ccc(Cl)cc2Cl)cn1 (racemic)
[1]
  MIC: > 256 mg/L

## Cc1nc([N+](=O)[O-])cn1CC(OCc1ccc(Cl)cc1)c1ccc(Cl)cc1Cl (racemic)
[1]
  MIC: > 256 mg/L

## O=[N+]([O-])c1cn(CC(OCc2ccc(Cl)cc2)c2ccc(Cl)cc2Cl)c(Br)n1 (racemic)
[1]
  MIC: > 256 mg/L

## O=[N+]([O-])c1cn(CC(OCc2ccc(Cl)cc2)c2ccc(F)cc2F)cn1 (racemic)
[1]
  MIC: > 256 mg/L

## O=[N+]([O-])c1cn(CC(OCc2ccc(Cl)cc2)c2ccc(F)cc2F)c(Br)n1 (racemic)
[1]
  MIC: > 256 mg/L

## O=[N+]([O-])c1cn(CC(OCc2ccccc2F)c2ccc(Cl)cc2Cl)cn1 (racemic)
[1]
  MIC: > 256 mg/L

## O=[N+]([O-])c1cn(CC(OCc2ccc(F)cc2)c2ccc(Cl)cc2Cl)cn1 (racemic)
[1]
  MIC: > 256 mg/L

## O=[N+]([O-])c1cn(CC(OCc2ccccc2F)c2ccc(Cl)cc2Cl)c(Br)n1 (racemic)
[1]
  MIC: > 256 mg/L

## O=[N+]([O-])c1cn(CC(OCc2ccc(F)cc2)c2ccc(Cl)cc2Cl)c(Br)n1 (racemic)
[1]
  MIC: > 256 mg/L

## O=[N+]([O-])c1cn(CC(OCc2ccc(F)cc2F)c2ccc(Cl)cc2Cl)cn1 (racemic)
[1]
  MIC: > 256 mg/L

## O=[N+]([O-])c1cn(CC(OCc2cc(F)ccc2F)c2ccc(Cl)cc2Cl)cn1 (racemic)
[1]
  MIC: > 256 mg/L

## O=[N+]([O-])c1cn(CC(OCc2ccc(OC(F)(F)F)cc2)c2ccc(Cl)cc2Cl)cn1 (racemic)
[1]
  MIC: > 256 mg/L

## O=[N+]([O-])c1cn(CC(OCc2cc(F)cc(F)c2)c2ccc(Cl)cc2Cl)cn1 (racemic)
[1]
  MIC: > 256 mg/L

## O=[N+]([O-])c1cn(CC(OCc2cc(F)cc(F)c2)c2ccc(Cl)cc2Cl)c(Br)n1 (racemic)
[1]
  MIC: > 256 mg/L

## O=[N+]([O-])c1cn(CC(OCc2ccc(F)cc2)c2ccc(F)cc2F)cn1 (racemic)
[1]
  MIC: > 256 mg/L

## O=[N+]([O-])c1cn(CC(OCc2ccc(OC(F)(F)F)cc2)c2ccc(F)cc2F)cn1 (racemic)
[1]
  MIC: > 256 mg/L

## O=[N+]([O-])c1cn(CC(OCc2cc(F)cc(F)c2)c2ccc(F)cc2F)cn1 (racemic)
[1]
  MIC: > 256 mg/L

## COc1nc([N+](=O)[O-])cn1CC(O)c1ccc(Cl)cc1Cl (racemic)
[1]
  MIC: 0.5 mg/L (≈ 1.51 µM)
[2]
  MIC: 4 mg/L (≈ 12 µM)

## COc1nc([N+](=O)[O-])cn1CC(O)c1ccc(F)cc1F (racemic)
[1]
  MIC: 4 mg/L (≈ 13.4 µM)
[2]
  MIC: 4 mg/L (≈ 13.4 µM)

## COc1nc([N+](=O)[O-])cn1CC(O)c1ccc(F)cc1 (racemic)
[1]
  MIC: 16 mg/L (≈ 56.9 µM)

## COc1nc([N+](=O)[O-])cn1CC(O)c1ccc(Cl)cc1 (racemic)
[1]
  MIC: 16 mg/L (≈ 53.7 µM)

## COc1nc([N+](=O)[O-])cn1CC(O)c1ccc([N+](=O)[O-])cc1 (racemic)
[1]
  MIC: 16 mg/L (≈ 51.9 µM)

## COc1nc([N+](=O)[O-])cn1CC(O)c1ccc(-c2ccccc2)cc1 (racemic)
[1]
  MIC: 0.5 mg/L (≈ 1.47 µM)
[2]
  MIC: 1 mg/L (≈ 2.95 µM)

## CSc1nc([N+](=O)[O-])cn1CC(O)c1ccc(Cl)cc1Cl (racemic)
[1]
  MIC: 16 mg/L (≈ 45.9 µM)

## COc1nc([N+](=O)[O-])cn1CC(O)c1ccccc1 (racemic)
[1]
  MIC: 8 mg/L (≈ 30.4 µM)

## COc1nc([N+](=O)[O-])cn1CC(O)c1ccc(C)cc1C (racemic)
[1]
  MIC: 16 mg/L (≈ 54.9 µM)

## COc1nc([N+](=O)[O-])cn1CC(OCc1ccc(Cl)cc1)c1ccc(Cl)cc1Cl (racemic)
[1]
  MIC: > 256 mg/L

## CSc1nc([N+](=O)[O-])cn1CC(OCc1ccc(F)cc1)c1ccc(Cl)cc1Cl (racemic)
[1]
  MIC: > 256 mg/L

## COc1nc([N+](=O)[O-])cn1CC(OCc1ccc(OC(F)(F)F)cc1)c1ccc(Cl)cc1Cl (racemic)
[1]
  MIC: > 256 mg/L

## COc1nc([N+](=O)[O-])cn1CC(OCc1ccc(Cl)cc1)c1ccc(F)cc1F (racemic)
[1]
  MIC: > 16 mg/L

## COc1nc([N+](=O)[O-])cn1CC(OCc1ccc(F)cc1)c1ccc(F)cc1F (racemic)
[1]
  MIC: > 32 mg/L

## COc1nc([N+](=O)[O-])cn1CC(OCc1ccc(OC(F)(F)F)cc1)c1ccc(F)cc1F (racemic)
[1]
  MIC: > 256 mg/L

## COc1nc([N+](=O)[O-])cn1CC(OCc1cc(F)cc(F)c1)c1ccc(Cl)cc1Cl (racemic)
[1]
  MIC: > 256 mg/L

## COc1nc([N+](=O)[O-])cn1CC(OCc1ccc(F)cc1)c1ccc(Cl)cc1Cl (racemic)
[1]
  MIC: > 256 mg/L

## CSc1nc([N+](=O)[O-])cn1CC(OCc1ccc(Cl)cc1)c1ccc(Cl)cc1Cl (racemic)
[1]
  MIC: > 256 mg/L

## CSc1nc([N+](=O)[O-])cn1CC(OCc1cc(F)cc(F)c1)c1ccc(Cl)cc1Cl (racemic)
[1]
  MIC: > 256 mg/L

## CSc1nc([N+](=O)[O-])cn1CC(OCc1ccc(Cl)cc1)c1ccc(F)cc1F (racemic)
[1]
  MIC: > 256 mg/L

## Clc1ccc(COC(Cn2ccnc2)c2ccc(Cl)cc2Cl)cc1 (stereo not given) [ECONAZOLE]
[1]
  MIC: 16 mg/L (≈ 41.9 µM)

## O=[N+]([O-])c1cn2c(n1)OC[C@@H](OCc1ccc(OC(F)(F)F)cc1)C2 [PRETOMANID]
[1]
  MIC: 0.13 mg/L (≈ 0.362 µM)
[2]
  MIC: 2 mg/L (≈ 5.57 µM)
